Legend:
[1] = target: Proto-oncogene tyrosine-protein kinase Src (Homo sapiens, UniProt P12931); test: Inhibition of SRC Lys1 labeling site in human Huh-7 cell lysate at 1 uM by KiNativ Profiling analysis relative to control; format: subcellular
[2] = target: Mitogen-activated protein kinase kinase kinase kinase 4 (Homo sapiens, UniProt O95819); test: Inhibition of ZC1/HGK Lys1 labeling site in human A-375 cells at 5 uM by KiNativ Profiling analysis relative to control; format: cell-based
[3] = target: Cyclin-dependent kinase 2 (Homo sapiens) (UniProt P24941); test: Inhibition of CDK2 Lys1 labeling site in human A-375 cells at 5 uM by KiNativ Profiling analysis relative to control; format: cell-based
How it was run: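 Intact A375 melanoma cells were treated with compound at 5 or 0.5 μM, then lysed. Lysate kinases were labeled with a lysine-reactive ATP or ADP-biotin probe (KiNativ). Inhibition is read as protection of each kinase labeling site from probe labeling.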

[4] = target: T1, Kinase suppressor of Ras 2 (Homo sapiens) (UniProt Q6VAB6); test: Inhibition of KSR2 ACT labeling site in human A-375 cells at 5 uM by KiNativ Profiling analysis relative to control; format: cell-based
T1 sequence (whole entry): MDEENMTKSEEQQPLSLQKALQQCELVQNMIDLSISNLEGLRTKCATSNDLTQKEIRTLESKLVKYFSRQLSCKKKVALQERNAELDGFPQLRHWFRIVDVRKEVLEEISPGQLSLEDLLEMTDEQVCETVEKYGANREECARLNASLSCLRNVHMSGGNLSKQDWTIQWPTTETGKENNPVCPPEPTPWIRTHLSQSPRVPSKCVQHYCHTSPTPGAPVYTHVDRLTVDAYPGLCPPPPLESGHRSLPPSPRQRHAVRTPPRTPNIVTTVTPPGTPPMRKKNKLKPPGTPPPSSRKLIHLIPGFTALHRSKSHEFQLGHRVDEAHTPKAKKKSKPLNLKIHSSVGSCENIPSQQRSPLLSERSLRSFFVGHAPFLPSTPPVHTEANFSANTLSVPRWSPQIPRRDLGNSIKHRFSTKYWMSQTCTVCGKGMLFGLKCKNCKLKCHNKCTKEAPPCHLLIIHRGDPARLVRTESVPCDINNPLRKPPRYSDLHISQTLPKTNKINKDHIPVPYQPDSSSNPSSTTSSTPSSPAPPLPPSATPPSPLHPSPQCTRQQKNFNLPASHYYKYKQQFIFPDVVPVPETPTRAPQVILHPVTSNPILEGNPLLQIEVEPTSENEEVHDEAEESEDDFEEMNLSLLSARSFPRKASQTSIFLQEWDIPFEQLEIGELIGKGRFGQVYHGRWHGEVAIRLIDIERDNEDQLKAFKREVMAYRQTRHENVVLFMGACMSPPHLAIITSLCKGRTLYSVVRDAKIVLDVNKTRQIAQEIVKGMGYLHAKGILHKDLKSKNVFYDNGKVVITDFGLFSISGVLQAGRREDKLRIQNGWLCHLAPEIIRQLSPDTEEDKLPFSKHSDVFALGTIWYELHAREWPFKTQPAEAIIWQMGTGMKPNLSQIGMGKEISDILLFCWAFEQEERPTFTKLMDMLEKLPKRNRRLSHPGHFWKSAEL

[5] = target: T2, Serine/threonine-protein kinase Nek8 (Homo sapiens) (UniProt Q86SG6); test: Inhibition of NEK8 Lys2 labeling site in human A-375 cells at 0.5 uM by KiNativ Profiling analysis relative to control; format: cell-based
T2 sequence (whole entry): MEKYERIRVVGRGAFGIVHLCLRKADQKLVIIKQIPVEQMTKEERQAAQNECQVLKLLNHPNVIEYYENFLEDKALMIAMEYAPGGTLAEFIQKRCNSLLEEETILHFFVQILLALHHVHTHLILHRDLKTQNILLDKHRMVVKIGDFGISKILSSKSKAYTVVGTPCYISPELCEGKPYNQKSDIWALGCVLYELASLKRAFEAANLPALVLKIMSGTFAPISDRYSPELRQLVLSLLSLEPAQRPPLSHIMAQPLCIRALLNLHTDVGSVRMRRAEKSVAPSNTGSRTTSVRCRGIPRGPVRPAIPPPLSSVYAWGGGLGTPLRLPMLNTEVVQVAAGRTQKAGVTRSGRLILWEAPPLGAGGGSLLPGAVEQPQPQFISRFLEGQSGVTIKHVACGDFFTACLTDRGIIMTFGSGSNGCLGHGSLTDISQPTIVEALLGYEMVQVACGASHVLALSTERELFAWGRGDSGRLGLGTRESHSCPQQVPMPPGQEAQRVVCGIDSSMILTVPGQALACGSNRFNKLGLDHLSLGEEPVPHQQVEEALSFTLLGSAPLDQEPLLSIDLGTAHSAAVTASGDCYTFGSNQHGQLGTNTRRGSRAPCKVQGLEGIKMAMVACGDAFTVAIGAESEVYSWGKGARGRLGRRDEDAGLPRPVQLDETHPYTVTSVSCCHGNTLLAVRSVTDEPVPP

[6] = target: Serine/threonine-protein kinase WNK2 (Homo sapiens) (UniProt Q9Y3S1); test: Inhibition of Wnk2 ACT labeling site in human A-375 cells at 0.5 uM by KiNativ Profiling analysis relative to control; format: cell-based
[7] = target: Phosphatidylinositol 3-kinase catalytic subunit type 3 (Homo sapiens) (UniProt Q8NEB9); test: Inhibition of PIK3C3 ATP labeling site in human A-375 cells at 0.05 uM by KiNativ Profiling analysis relative to control; format: cell-based
[8] = target: Mitogen-activated protein kinase kinase kinase 20 (Homo sapiens, UniProt Q9NYL2); test: Inhibition of ZAK Lys1 labeling site in human A-375 cells at 0.05 uM by KiNativ Profiling analysis relative to control; format: cell-based
Mitogen-activated protein kinase kinase kinase 20, sequence (Q9NYL2 2-800 limits assumed): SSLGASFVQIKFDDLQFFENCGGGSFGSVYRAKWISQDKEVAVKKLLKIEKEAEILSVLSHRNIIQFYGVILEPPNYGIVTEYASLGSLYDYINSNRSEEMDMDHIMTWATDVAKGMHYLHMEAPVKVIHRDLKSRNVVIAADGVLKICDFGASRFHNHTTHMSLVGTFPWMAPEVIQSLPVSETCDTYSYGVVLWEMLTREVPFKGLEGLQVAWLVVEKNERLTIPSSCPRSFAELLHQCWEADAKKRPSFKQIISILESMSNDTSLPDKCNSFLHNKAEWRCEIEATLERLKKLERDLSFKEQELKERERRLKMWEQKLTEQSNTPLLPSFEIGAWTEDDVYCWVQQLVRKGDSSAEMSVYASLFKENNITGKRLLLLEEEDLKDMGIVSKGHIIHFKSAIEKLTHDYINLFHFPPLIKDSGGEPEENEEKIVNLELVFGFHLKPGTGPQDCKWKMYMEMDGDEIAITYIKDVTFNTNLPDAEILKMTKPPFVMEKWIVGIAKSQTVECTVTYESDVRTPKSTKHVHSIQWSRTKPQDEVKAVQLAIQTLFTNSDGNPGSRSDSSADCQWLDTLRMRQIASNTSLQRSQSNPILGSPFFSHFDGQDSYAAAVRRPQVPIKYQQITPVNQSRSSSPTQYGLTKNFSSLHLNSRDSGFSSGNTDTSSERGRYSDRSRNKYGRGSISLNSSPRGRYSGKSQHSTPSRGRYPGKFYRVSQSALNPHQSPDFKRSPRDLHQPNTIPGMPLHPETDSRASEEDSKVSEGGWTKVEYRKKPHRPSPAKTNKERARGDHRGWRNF

Proto-oncogene tyrosine-protein kinase Src, sequence (P12931 2-536 limits assumed): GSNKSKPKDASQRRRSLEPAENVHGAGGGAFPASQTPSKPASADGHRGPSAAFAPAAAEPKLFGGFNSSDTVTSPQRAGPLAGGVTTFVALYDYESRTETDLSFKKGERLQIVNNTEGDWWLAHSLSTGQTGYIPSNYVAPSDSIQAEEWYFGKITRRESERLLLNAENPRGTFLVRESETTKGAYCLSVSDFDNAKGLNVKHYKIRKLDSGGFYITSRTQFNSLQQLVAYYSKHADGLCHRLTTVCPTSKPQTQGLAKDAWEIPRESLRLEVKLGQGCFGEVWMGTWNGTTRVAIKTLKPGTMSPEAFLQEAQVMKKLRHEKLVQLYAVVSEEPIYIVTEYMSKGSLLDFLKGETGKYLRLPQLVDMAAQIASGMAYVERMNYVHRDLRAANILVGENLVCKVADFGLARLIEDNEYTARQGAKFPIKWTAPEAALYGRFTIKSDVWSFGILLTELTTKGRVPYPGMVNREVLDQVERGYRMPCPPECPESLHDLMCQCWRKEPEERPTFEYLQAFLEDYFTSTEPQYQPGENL
Mitogen-activated protein kinase kinase kinase kinase 4, sequence (O95819 2-1239 limits assumed): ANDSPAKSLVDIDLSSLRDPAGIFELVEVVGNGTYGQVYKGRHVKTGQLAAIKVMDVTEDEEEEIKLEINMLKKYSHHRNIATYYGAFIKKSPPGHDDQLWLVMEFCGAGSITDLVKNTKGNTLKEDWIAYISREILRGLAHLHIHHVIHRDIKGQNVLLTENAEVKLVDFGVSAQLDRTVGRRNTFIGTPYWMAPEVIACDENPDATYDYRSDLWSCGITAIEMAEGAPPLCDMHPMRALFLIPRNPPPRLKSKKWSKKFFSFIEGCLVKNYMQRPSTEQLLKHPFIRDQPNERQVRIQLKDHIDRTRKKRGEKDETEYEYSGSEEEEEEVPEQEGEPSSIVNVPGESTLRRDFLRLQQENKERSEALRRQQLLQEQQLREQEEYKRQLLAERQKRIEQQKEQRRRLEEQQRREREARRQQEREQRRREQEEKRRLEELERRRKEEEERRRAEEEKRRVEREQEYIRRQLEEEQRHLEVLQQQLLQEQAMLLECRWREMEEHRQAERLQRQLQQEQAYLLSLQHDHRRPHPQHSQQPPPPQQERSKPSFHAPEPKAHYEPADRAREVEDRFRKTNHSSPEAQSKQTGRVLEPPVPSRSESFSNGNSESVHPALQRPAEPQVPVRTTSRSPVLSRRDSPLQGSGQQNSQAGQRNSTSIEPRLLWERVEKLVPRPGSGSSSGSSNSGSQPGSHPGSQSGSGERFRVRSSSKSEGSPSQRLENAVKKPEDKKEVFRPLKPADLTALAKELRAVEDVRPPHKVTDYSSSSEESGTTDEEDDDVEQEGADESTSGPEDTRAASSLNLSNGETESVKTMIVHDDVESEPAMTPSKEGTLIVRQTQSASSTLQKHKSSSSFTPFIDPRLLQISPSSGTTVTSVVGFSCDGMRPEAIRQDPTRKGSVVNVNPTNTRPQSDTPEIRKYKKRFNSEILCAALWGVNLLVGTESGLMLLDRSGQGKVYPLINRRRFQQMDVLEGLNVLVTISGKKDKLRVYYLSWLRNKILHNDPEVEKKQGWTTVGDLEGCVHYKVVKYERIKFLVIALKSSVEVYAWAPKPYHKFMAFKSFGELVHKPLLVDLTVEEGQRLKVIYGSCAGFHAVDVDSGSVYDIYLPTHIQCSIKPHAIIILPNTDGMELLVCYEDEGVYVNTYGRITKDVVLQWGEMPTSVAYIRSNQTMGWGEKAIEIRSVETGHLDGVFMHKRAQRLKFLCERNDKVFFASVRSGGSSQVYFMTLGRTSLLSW
Serine/threonine-protein kinase WNK2 (Homo sapiens), sequence (Q9Y3S1 whole entry): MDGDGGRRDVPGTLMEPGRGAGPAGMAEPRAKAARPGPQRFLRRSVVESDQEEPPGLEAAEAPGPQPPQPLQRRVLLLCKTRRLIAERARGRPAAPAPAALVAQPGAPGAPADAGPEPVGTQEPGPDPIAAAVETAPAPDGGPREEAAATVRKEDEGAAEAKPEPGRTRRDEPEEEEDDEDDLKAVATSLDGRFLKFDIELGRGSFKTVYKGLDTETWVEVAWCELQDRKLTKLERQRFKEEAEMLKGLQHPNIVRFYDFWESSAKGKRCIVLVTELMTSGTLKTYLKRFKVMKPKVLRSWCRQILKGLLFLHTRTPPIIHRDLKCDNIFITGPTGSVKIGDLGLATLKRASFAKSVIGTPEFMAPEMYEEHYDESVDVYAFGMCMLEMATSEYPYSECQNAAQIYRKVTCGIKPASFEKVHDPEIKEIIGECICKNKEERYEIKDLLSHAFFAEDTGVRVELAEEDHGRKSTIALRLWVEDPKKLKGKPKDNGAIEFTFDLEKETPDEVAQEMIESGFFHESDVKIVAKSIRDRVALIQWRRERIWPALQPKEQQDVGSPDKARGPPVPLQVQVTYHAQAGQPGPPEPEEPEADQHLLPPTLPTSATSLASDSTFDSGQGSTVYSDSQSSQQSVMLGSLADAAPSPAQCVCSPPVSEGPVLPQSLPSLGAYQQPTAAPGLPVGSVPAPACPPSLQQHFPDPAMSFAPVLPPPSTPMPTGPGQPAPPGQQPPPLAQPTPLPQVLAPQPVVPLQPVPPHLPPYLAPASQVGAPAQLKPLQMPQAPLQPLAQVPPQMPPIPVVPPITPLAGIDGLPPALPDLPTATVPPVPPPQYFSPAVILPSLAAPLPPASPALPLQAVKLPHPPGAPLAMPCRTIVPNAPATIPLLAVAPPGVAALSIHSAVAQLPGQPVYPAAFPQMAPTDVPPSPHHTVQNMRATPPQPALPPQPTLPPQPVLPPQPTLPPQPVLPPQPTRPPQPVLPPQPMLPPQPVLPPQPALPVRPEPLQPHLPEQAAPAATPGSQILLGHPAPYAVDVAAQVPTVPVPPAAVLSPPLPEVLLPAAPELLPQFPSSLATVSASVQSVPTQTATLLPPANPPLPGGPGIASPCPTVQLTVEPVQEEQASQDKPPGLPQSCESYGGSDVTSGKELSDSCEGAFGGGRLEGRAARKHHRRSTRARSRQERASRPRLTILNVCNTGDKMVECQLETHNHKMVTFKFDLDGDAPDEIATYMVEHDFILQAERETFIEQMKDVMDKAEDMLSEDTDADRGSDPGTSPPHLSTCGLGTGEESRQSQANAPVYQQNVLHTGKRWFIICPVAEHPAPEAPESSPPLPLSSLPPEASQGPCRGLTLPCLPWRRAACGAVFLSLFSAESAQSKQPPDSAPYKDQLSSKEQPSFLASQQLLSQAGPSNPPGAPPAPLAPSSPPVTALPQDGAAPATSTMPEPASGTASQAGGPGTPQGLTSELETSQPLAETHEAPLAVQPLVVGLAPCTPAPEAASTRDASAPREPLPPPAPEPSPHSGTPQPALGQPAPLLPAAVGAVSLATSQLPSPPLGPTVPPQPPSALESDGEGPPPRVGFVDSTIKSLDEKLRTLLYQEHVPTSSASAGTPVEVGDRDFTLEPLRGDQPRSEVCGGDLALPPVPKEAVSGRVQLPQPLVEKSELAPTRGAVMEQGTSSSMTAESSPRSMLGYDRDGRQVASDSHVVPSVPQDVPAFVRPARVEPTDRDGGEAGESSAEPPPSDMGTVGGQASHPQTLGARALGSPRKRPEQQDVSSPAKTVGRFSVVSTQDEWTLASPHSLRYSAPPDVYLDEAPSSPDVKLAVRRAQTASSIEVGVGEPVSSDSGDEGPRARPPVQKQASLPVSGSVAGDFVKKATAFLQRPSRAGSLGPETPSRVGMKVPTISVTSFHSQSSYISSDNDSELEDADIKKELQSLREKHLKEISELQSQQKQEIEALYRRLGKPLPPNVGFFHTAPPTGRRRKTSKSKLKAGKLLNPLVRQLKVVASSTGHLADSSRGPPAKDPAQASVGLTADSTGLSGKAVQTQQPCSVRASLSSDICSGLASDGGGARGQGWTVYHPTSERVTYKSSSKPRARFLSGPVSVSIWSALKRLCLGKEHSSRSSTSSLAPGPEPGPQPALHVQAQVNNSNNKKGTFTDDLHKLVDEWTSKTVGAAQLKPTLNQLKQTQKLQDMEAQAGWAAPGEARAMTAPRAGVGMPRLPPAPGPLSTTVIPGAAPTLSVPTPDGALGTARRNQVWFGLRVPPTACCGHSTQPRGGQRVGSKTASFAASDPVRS

Structure (SMILES) | inhibition [1] [%] | inhibition [2] [%] | inhibition [3] [%] | inhibition [4] [%] | inhibition [5] [%] | inhibition [6] [%] | inhibition [7] [%] | inhibition [8] [%]
CNc1cc(Oc2cc(C(=O)Nc3cc(N4CCN(C)CC4)cc(C(F)(F)F)c3)ccc2C)ncn1 | 18.1 | – | – | – | – | – | – | –
CCN1CCN(Cc2ccc(NC(=O)c3ccc(C)c(/C=C/c4cnc5[nH]ccc5c4OC)c3)cc2C(F)(F)F)CC1 | – | > 88 | 17.6 | 12.2 | -8.8 | 6.9 | 38.2 | 80.5
CNc1cc(Oc2cc(C(=O)Nc3cc(-n4cnc(C)c4)cc(C(F)(F)F)c3)ccc2C)ncn1 | -2.8 | – | – | – | – | – | – | –
CCN1CCN(Cc2ccc(NC(=O)c3ccc(C)c(Oc4ccnc5[nH]ccc45)c3)cc2C(F)(F)F)CC1 | – | 86.4 | 37.3 | 32.1 | -9.5 | 3.9 | 33.3 | 74.1

Source: ChEMBL document CHEMBL5696442, “Discovery of type II inhibitors of TGFβ-activated kinase 1 (TAK1) and mitogen-activated protein kinase kinase kinase kinase 2 (MAP4K2)” (J Med Chem, 2015)
